Laboratory results published in ChEMBL document CHEMBL4321829, “Chagas Disease Drug Discovery: Multiparametric Lead Optimization against Trypanosoma cruzi in Acylaminobenzothiazole Series” (J Med Chem, 2019).
Converted amounts (≈) assume the structure as drawn. The source made the active and inactive calls. The calls are words filed in the database; no cut-off is given here.

Experiments:
[1] = Selectivity index, ratio of IC50 for rat H9c2 cells to IC50 for antitrypanosomal activity against Trypanosoma cruzi Tulahuen trypomastigotes beta-galactosidase infected in rat H9c2 cells; format: toxicity, cell-based; settings: read-out: Ratio IC50
[2] = tested on: Trypanosoma cruzi; test: Antitrypanosomal activity against Trypanosoma cruzi Tulahuen trypomastigotes beta-galactosidase infected in rat H9c2 cells measured after 72 hrs by DRAQ5 DNA dye based confocal microscopic analysis; format: functional, organism-based; settings: H9c2, 72 h
[3] = tested on: H9c2; test: Cytotoxicity against rat H9c2 cells assessed as reduction in cell viability; format: cell-based
[4] = tested on: Trypanosoma cruzi; test: Antitrypanosomal activity against Trypanosoma cruzi Tulahuen C4 trypomastigotes harboring beta-galactosidase infected in mouse 3T3 cells after 90 mins by luminescence based assay; format: functional, organism-based; settings: Tulahuen C4, NIH3T3, 1.5 h
[5] = Drug level in C57BL/6 mouse treated with 50 mg/kg, po N-(5-Fluoro-6-(trifluoromethyl)benzothiazol-2-yl)cyclopropanecarboxamide administered as suspension via gavage assessed as compound formation after 15 mins to 24 hrs by LC-MS/Ms analysis; format: ADME, organism-based; settings: in vivo
Summary of the method: (§1)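 Female C57BL/6 mice (n=3) were gavaged with 50 mg/kg parent compound as a 1% methylcellulose suspension. Whole blood was sampled at 15, 30, 45 min and 1, 2, 4, 8 and 24 h, diluted 1/2 with water and frozen.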

[6] = Intrinsic clearance in CD-1 mouse liver microsomes at 0.5 uM in presence of NADPH measured up to 45 mins by UPLC/MS/MS analysis; format: ADME, Microsome; settings: 0.75 h
Summary of the method: (§2)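 Compound at 0.5 μM was incubated with male CD1 mouse or human liver microsomes (0.5 mg/mL in 50 mM potassium phosphate, pH 7.4). The reaction was started with excess NADPH. Samples were taken at 0 and serial times up to 45 min, quenched in acetonitrile with internal standard and analysed by UPLC/MS/MS. Clint (mL/min/g tissue) was derived from t1/2 of parent remaining. Midazolam was the positive control.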

[7] = Intrinsic clearance in human liver microsomes at 0.5 uM in presence of NADPH measured up to 45 mins by UPLC/MS/MS analysis; format: ADME, Microsome; settings: 0.75 h; summary of the method: as §2
[8] = Half life in CD-1 mouse at 5 mg/kg, iv after 5 mins to 24 hrs by LC-MS/MS analysis; format: ADME, organism-based; settings: in vivo
Summary of the method: (§3)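 Male CD-1 mice (n=3) received a 5 mg/kg i.v. bolus in 5% DMSO/20% encapsine in saline. Blood was drawn at 5, 15, 30 min and 1, 2, 4, 8 and 24 h, diluted 1/2 with water and frozen.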

[9] = AUCt in C57BL/6 mouse at 50 mg/kg, po after 15 mins to 24 hrs by LC-MS/MS analysis; format: ADME, organism-based; design: dose 50 mg/kg, time upper 24 hr, time lower 0.25 hr, route oral; settings: in vivo
[10] = Volume of drug distribution at steady state in CD-1 mouse at 5 mg/kg, iv after 5 mins to 24 hrs by LC-MS/MS analysis; format: ADME, organism-based; settings: in vivo, read-out: Vdss; summary of the method: as §3
[11] = tested on: Trypanosoma cruzi; test: Antitrypanosomal activity against tdTomato red expressing Trypanosoma cruzi CL trypomastigotes infected in C57BL/6 mouse at 50 mg/kg administered for 2 days and measured after 4 to 6 days post infection; format: functional, organism-based
Summary of the method: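 Baseline footpad fluorescence was imaged on day 2. A single 50 mg/kg dose in 1% carboxymethyl cellulose/0.1% Tween 80 was then given. Imaging was repeated at day 4 or 6. IVA was calculated from the treated versus untreated fluorescence change. Controls were 50 mg/kg benznidazole and untreated mice.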

[12] = Ratio of drug level in blood to plasma in human at 1 uM after 1 hr by LC-MS/MS analysis; format: ADME, cell-free
Summary of the method: (§4)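 Compound at a final 1 μM was mixed into prewarmed mouse or human whole blood at 37 °C. At 0 and 60 min, blood aliquots were lysed with water and matrix-matched with plasma. Samples were precipitated with IS-containing buffer and analysed by LC-MS/MS. The blood/plasma ratio was taken from compound:IS peak-area ratios.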

[13] = Clearance in CD-1 mouse at 5 mg/kg, iv after 5 mins to 24 hrs by LC-MS/MS analysis; format: ADME, organism-based; settings: in vivo; summary of the method: as §3
[14] = AUC in C57BL/6 mouse assessed as 5-Fluoro-6-(trifluoromethyl)benzothiazol-2-amine level at 50 mg/kg, po adminstered via gavage as suspension after 15 mins to 24 hrs by LC-MS/MS analysis; format: ADME, organism-based; design: dose 50 mg/kg, time upper 24 hr, time lower 0.25 hr, route oral; settings: in vivo; summary of the method: as §1
[15] = Solubility of compound in FASSIF at 1 mg incubated for 4 hrs by HPLC-UV analysis; format: physicochemical
Summary of the method: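 1 mg of solid compound was shaken in 1 mL FaSSIF at pH 6.5, at 900 rpm for 4 h at room temperature. The suspension was filtered and the supernatant quantified by HPLC-UV against a single-point DMSO standard. The dynamic range was 1–1000 μg/mL.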

[16] = Protein binding in human plasma at 2 uM after 4 hrs by LC-MS/MS analysis; format: ADME, cell-free
Summary of the method: (§5)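 Equilibrium dialysis was run in RED inserts with mouse or human plasma at a final concentration of 2 μM, in triplicate. The receiver side held PBS at pH 7.4. Plates were incubated for 4 h at 37 °C at about 150 rpm. Samples were matrix-matched, protein-precipitated and analysed by LC-MS/MS. %PPB = 100 − (buffer/plasma × 100).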

[17] = Ratio of drug level in blood to plasma in mouse at 1 uM after 1 hr by LC-MS/MS analysis; format: ADME, cell-free; summary of the method: as §4
[18] = Tmax in C57BL/6 mouse at 50 mg/kg, po after 15 mins to 24 hrs by LC-MS/MS analysis; format: ADME, organism-based; settings: in vivo
[19] = Cmax in C57BL/6 mouse assessed as 5-Fluoro-6-(trifluoromethyl)benzothiazol-2-amine level at 50 mg/kg, po adminstered via gavage as suspension after 15 mins to 24 hrs by LC-MS/MS analysis; format: ADME, organism-based; design: dose 50 mg/kg, route oral; settings: in vivo; summary of the method: as §1
[20] = Protein binding in mouse plasma at 2 uM after 4 hrs by LC-MS/MS analysis; format: ADME, cell-free; summary of the method: as §5
[21] = Efflux ratio of apparent permeability across […] in MDCK-MDR1 cells at 3 uM after 60 mins by LC-MS/MS analysis; format: ADME, cell-based, Canis lupus familiaris; settings: dog, mdck-mdr1, 1 h
Summary of the method: (§6)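 Papp was measured in MDR1-MDCK monolayers in HBSS at pH 7.4 (n=2), at 3 μM for 60 min. Transport was measured AB and BA, with and without the P-gp inhibitor GF120918. Monolayers were checked by TEER and Lucifer yellow. Analytes were measured by LC-MS/MS as analyte/IS area ratios. Amprenavir, prazosin and propranolol served as references.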

[22] = Cmax in C57BL/6 mouse at 50 mg/kg, po after 15 mins to 24 hrs by LC-MS/MS analysis; format: ADME, organism-based; design: dose 50 mg/kg, route oral; settings: in vivo
[23] = Kinetic solubility of compound by charged aerosol detection method; format: physicochemical; settings: read-out: Kinetic_solubility
[24] = Apparent permeability in MDCK-MDR1 cells at 3 uM after 60 mins by LC-MS/MS analysis; format: ADME, cell-based, Canis lupus familiaris; settings: dog; summary of the method: as §6

Compound | IC50 [2] | selectivity ratio [1] | IC50 [3] | further results
O=C(CC1CC1)Nc1nc2ccc(Cl)cc2s1 | 5.4 µM | > 9 | > 50 µM | 
O=C(Nc1nc2ccc(F)cc2s1)C1CC1 | 4.22 µM | > 12 | > 50 µM | 
CNS(=O)(=O)c1cc2sc(NC(=O)C3CC3)nc2cc1F | 26 µM | > 2 | > 50 µM | 
O=C(C1CC1)N(CCO)c1nc2ccc(Cl)cc2s1 | > 50 µM | 1 | > 50 µM | 
O=C(Nc1nc2cccc(Cl)c2s1)C1CC1 | 24 µM | > 2 | > 50 µM | 
FC(F)(F)c1ccc2nc(N/N=C/C3CC3)sc2c1 | 2.4 µM | 5 | 13 µM | 
O=C(Nc1nc2c(Cl)cccc2s1)C1CC1 | > 50 µM |  | > 50 µM | 
O=C(CCO)Nc1nc2ccc(Cl)cc2s1 | 14 µM | > 3 | > 50 µM | 
O=C(Nc1nc2ccc(Cl)cc2s1)C1CCOC1 (stereo unspecified) | 4.4 µM | > 11 | > 50 µM | 
CC(=O)N(CCCN(C)C)c1nc2ccc(C)cc2s1 |  |  |  | IC50 [4]: 0.236 µM
CCCCN(C(=O)C1CC1)c1nc2ccc(Cl)cc2s1 | > 50 µM | 1 | > 50 µM | 
Cc1cc2nc(NC(=O)C3CC3)sc2cc1C(F)(F)F | 26 µM | 1 | 36 µM | 
CCOc1ccc2nc(NC(=O)C3CC3)sc2c1 | 2.5 µM | > 20 | > 50 µM | 
N#Cc1cc2nc(NC(=O)C3CC3)sc2cc1C(F)(F)F | > 50 µM |  | 15.5 µM | 
Clc1ccc2nc(NCC3CC3)sc2c1 | 27 µM | > 2 | > 50 µM | 
CCN(C(=O)C1CC1)c1nc2ccc(Cl)cc2s1 | > 50 µM | 1 | > 50 µM | 
O=C(Nc1nc2cc(C(F)(F)F)c(F)cc2s1)C1CC1 | 35 µM | 1 | 46 µM | 
CCS(=O)(=O)c1cc2sc(NC(=O)C3CC3)nc2cc1F | 42 µM | > 1 | > 50 µM | 
CN(C(=O)C1CC1)c1nc2ccc(Cl)cc2s1 | 25 µM | > 2 | > 50 µM | 
Nc1nc2cc(F)c(C(F)(F)F)cc2s1 |  |  |  | Drug metabolism [5]: Metabolite_Detected
COc1cc2nc(NC(=O)C3CC3)sc2cc1C(F)(F)F | 20 µM | > 2.5 | > 50 µM | 
O=S(=O)(Nc1nc2ccc(C(F)(F)F)cc2s1)C1CC1 | > 50 µM | < 0.13 | 6.6 µM | 
CN(C)CCCN(C(=O)c1nc2ccccc2s1)c1nc2ccc(F)cc2s1 |  |  |  | IC50 [4]: 0.1 µM
Cc1ccc2nc(NC(=O)C3CC3)sc2c1 | 4.52 µM | > 11 | > 50 µM | 
O=C(Nc1nc2ccc(Cl)cc2s1)C1COC1 | 4.4 µM | > 11 | > 50 µM | 
O=C(Nc1nc2ccc(Cl)cc2s1)C1CC1 | 0.63 µM | > 80 | > 50 µM | CLH [6]: 2.51 mL/min/g; CLH [7]: 9.57 mL/min/g; IC50 [4]: 0.119 µM
CC(C)(C)c1ccc2nc(NC(=O)C3CC3)sc2c1 | 7.85 µM | 4 | 32 µM | 
CCCC(=O)Nc1nc2ccc(Cl)cc2s1 | 4.73 µM | > 11 | > 50 µM | 

Second part, led by results:

IC50 [2] | Compound | selectivity ratio [1] | IC50 [3] | further results
0.19 µM | O=C(Nc1nc2ccc(OC(F)(F)F)cc2s1)C1CC1 | 28 | 5 µM | 
1.32 µM | O=C(Nc1nc2ccc(Cl)cc2s1)C1CCC1 | > 38 | > 50 µM | 
0.13 µM | CC(C)(F)C(=O)Nc1nc2ccc(C(F)(F)F)cc2s1 | > 384 | > 50 µM | 
1 µM | CC(C)(F)C(=O)Nc1nc2cc(F)c(C(F)(F)F)cc2s1 | > 50 | > 50 µM | 
0.41 µM | CC(C)C(=O)Nc1nc2ccc(Cl)cc2s1 | > 123 | > 50 µM | 
0.25 µM | CC(C)C(=O)Nc1nc2cc(F)c(C(F)(F)F)cc2s1 | > 200 | > 50 µM | 
0.95 µM | CC(C)(C)C(=O)Nc1nc2ccc(Cl)cc2s1 | > 52 | > 50 µM | 
2.3 µM | N#Cc1cc2sc(NC(=O)C3CC3)nc2cc1F | > 22 | > 50 µM | 
0.32 µM | O=C(Nc1nc2cc(Cl)ccc2s1)C1CC1 | > 158 | > 50 µM | 
0.1 µM | O=C(Nc1nc2ccc(C(F)(F)F)cc2s1)C1CC1 | > 500 | > 50 µM | CLH [6]: 2.71 mL/min/g; CLH [7]: 0.94 mL/min/g
0.04 µM | O=C(Nc1nc2ccc([N+](=O)[O-])cc2s1)C1CC1 | > 1200 | > 50 µM | CLH [6]: 3.06 mL/min/g; CLH [7]: 1.57 mL/min/g
0.14 µM | CCc1ccc2nc(NC(=O)C3CC3)sc2c1 | > 357 | > 50 µM | CLH [6]: 125 mL/min/g; CLH [7]: 10.4 mL/min/g
1.19 µM | CC(C)c1ccc2nc(NC(=O)C3CC3)sc2c1 | > 50 | > 50 µM | 
0.079 µM | O=C(Nc1nc2cc(F)c(C(F)(F)F)cc2s1)C1CC1 | > 630 | > 50 µM | half-life [8]: 0.97 h; CLH [6]: 5.26 mL/min/g; AUC(0-t) [9]: 31600 ng·h/mL; Vd [10]: 5.73 L/kg; Activity [11]: Active; blood plasma ratio at 1 h, 1 µM [12]: 0.8; clearance [13]: 58.3 mL/min/kg; AUC [14]: 10065.32 ng·h/mL; solubility at 4 h [15]: 51 µg/mL (≈ 168 µM); PPB [16]: Active; blood plasma ratio at 1 h, 1 µM [17]: 1.2; Tmax [18]: 1.33 h; Cmax [19]: 634 ng/mL; PPB [20]: Active; Ratio [21]: 1.5; Cmax [22]: 3390 ng/mL; CLH [7]: 0.41 mL/min/g; solubility kinetic [23]: 36 µM (≈ 11 µg/mL); Papp at 1 h, 3 µM [24]: 17.4 ×10⁻⁶ cm/s
